What all share (type): functional
The test system of test [1] is Mycobacterium tuberculosis. Kind of test: Antitubercular activity against PAS/INH/EMB/RMP-resistant Mycobacterium tuberculosis Spec.210 assessed as inhibition of microbial growth by classical test tube method. The method, boiled down: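 Classical test-tube serial dilution in Youmans' modified Proskauer–Beck liquid medium with 10% bovine serum. Inoculum came from 14-day-old cultures. Compounds were given as DMSO solutions (stock 10 mg/ml), diluted geometrically in medium to 3.1–100 µg/ml, and incubated at 37 °C. MIC is the minimum concentration inhibiting growth relative to a no-compound control.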

Test [2] relates to Mycobacterium tuberculosis. Description: Antitubercular activity against PAS/INH/EMB/RMP-resistant Mycobacterium tuberculosis Spec.210 assessed as inhibition of microbial growth incubated for 1 week by MABA method. Conditions: Mycobacterium tuberculosis, 210, 168 h; time 1 weeks. The method, boiled down:
(§1)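 Microplate Alamar Blue assay in Middlebrook 7H9 broth with 10% OADC. Inoculum from fresh LJ culture was adjusted to McFarland 1 and diluted 1:20. DMSO stocks were two-fold serially diluted to final 0.125–512 µg/ml, with growth and sterile controls. Plates ran 1 week at 37 °C, then Alamar blue was added for 24 h. MIC is the lowest concentration preventing the blue-to-pink change.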
(In general: The colour change of resazurin is a common sign of viable cells or microbes.)

Test [3] concerns Mycobacterium tuberculosis. Kind of test: Potency index, Ratio of ethambutol MIC to test compound MIC for antitubercular activity against PAS/INH/EMB/RMP-resistant Mycobacterium tuberculosis Spec.210 assessed as inhibition of microbial growth incubated for 1 week by MABA method. Conditions: time 1 weeks.
Test [4] relates to Mycobacterium tuberculosis. Kind of test: Potency index, Ratio of streptomycin MIC to test compound MIC for antitubercular activity against PAS/INH/EMB/RMP-resistant Mycobacterium tuberculosis Spec.210 assessed as inhibition of microbial growth incubated for 1 week by MABA method. The note with it: time 1 weeks.
Test [5] relates to Mycobacterium tuberculosis. Description: Potency index, Ratio of rifampicin MIC to test compound MIC for antitubercular activity against PAS/INH/EMB/RMP-resistant Mycobacterium tuberculosis Spec.210 assessed as inhibition of microbial growth incubated for 1 week by MABA method. The note with it: time 1 weeks.
In test [6] the test system is Mycobacterium tuberculosis. Description: Potency index, Ratio of isoniazid MIC to test compound MIC for antitubercular activity against PAS/INH/EMB/RMP-resistant Mycobacterium tuberculosis Spec.210 assessed as inhibition of microbial growth incubated for 1 week by MABA method. The note with it: time 1 weeks.
Test [7] deals with Mycobacterium tuberculosis. Kind of test: Antitubercular activity against INH-resistant Mycobacterium tuberculosis Spec.800 harboring InhA promoter mutation assessed as inhibition of microbial growth incubated for 1 week by MABA method. Conditions: time 1 weeks. The method, boiled down:
as §1

By MIC is commonly meant the smallest concentration in the dilution series that meets the test's criterion for growth inhibition.

Regarding `COc1ccc(NC(S)=Nc2ccc(F)cc2)cc1`, the minimum inhibitory concentration (MIC) in test [1] amounted to 100 µg/mL.
Still for that read-out and setting: the result for `COc1ccc(NC(=S)Nc2cccc(Cl)c2)cc1` reads 100 µg/mL.
As for `COc1ccc(Nc2nnnn2-c2ccc(Cl)cc2)cc1`, the MIC turned out to be 8 µg/mL in test [2] and 128 µg/mL in test [7]. Also, the Ratio in test [3], in test [4], in test [5] and in test [6] was 2 throughout.
As for `COc1ccc(-n2nnnc2Nc2ccccc2Br)cc1`, the values for the MIC in test [2] and in test [7] were 64 µg/mL and 512 µg/mL, respectively.
`COc1ccc(-n2nnnc2Nc2ccccc2F)cc1`: the MIC in test [2] worked out at 16 µg/mL.
For the compound `COc1ccc(Nc2nnnn2-c2cccc(Cl)c2)cc1`, the values for the MIC in test [2] and in test [7] were 8 µg/mL and 128 µg/mL, respectively. Also, the Ratio in test [3], in test [4], in test [5] and in test [6] was 2 in each case.
In the case of `COc1ccc(-n2nnnc2Nc2cccc(F)c2)cc1`, the minimum inhibitory concentration (MIC) in test [2] worked out at 8 µg/mL; in test [7], 256 µg/mL. The Ratio in test [3], in test [4], in test [5] and in test [6] was 2 throughout.
In the case of `COc1ccc(-n2nnnc2Nc2cccc(Cl)c2)cc1`, the MIC in test [2] was found to be 32 µg/mL; in test [7] it was 256 µg/mL.
For `COc1ccc(-n2nnnc2Nc2ccccc2Cl)cc1`, the results for the minimum inhibitory concentration (MIC) in test [2] and in test [7] were 8 µg/mL and 256 µg/mL, respectively. Also, the Ratio in test [3], in test [4], in test [5] and in test [6] was 2 throughout.
For `COc1ccc(-n2nnnc2Nc2ccc(Cl)cc2)cc1`, the results for the MIC in test [2] and in test [7] were 16 µg/mL and 256 µg/mL, respectively.
Take `COc1ccc(NC(=S)Nc2ccc(Cl)cc2)cc1`: the MIC in test [1] was 50 µg/mL.
On to `COc1ccc(Nc2nnnn2-c2ccccc2F)cc1`, for which, in test [2], the MIC stood at 16 µg/mL.
Regarding `COc1ccc(-n2nnnc2Nc2ccc(F)cc2)cc1`, the MIC came to 32 µg/mL in test [2] and 512 µg/mL in test [7].
Turning to `COc1ccc(NC(=S)Nc2cccc(Br)c2)cc1`, in test [1], the MIC turned out to be 50 µg/mL.
Same read-out and setting: the result for `COc1ccc(NC(=S)Nc2ccccc2Br)cc1` reads 50 µg/mL.
Consider `COc1ccc(Nc2nnnn2-c2ccccc2Br)cc1`, for which the minimal inhibitory concentration (MIC) in test [2] was 16 µg/mL; in test [7] it was 256 µg/mL.
For `COc1ccc(NC(=S)Nc2ccc(Br)cc2)cc1`, the minimal inhibitory concentration (MIC) in test [1] was greater than 100 µg/mL.
Turning to `COc1ccc(NC(=S)Nc2ccccc2Cl)cc1`, the MIC in test [1] was found to be 50 µg/mL.
`COc1ccc(Nc2nnnn2-c2cccc(Br)c2)cc1`: the MIC in test [2] was 16 µg/mL; in test [7], 256 µg/mL.
As to `COc1ccc(Nc2nnnn2-c2ccc(Br)cc2)cc1`, the MIC is 16 µg/mL in test [2] and 256 µg/mL in test [7].
Regarding `COc1ccc(Nc2nnnn2-c2ccc(F)cc2)cc1`, the MIC in test [2] is 8 µg/mL; in test [7] it was 128 µg/mL. Also, the Ratio in test [3], in test [4], in test [5] and in test [6] was 2 in each case.
Consider `COc1ccc(NC(=S)Nc2cccc(F)c2)cc1`, for which the MIC in test [1] is 100 µg/mL.
On to `COc1ccc(Nc2nnnn2-c2ccccc2Cl)cc1`, for which the MIC in test [2] stood at 8 µg/mL; in test [7], 128 µg/mL. Also, the Ratio in test [3], in test [4], in test [5] and in test [6] was 2 each time.
`COc1ccc(Nc2nnnn2-c2cccc(F)c2)cc1`: the figures for the MIC in test [2] and in test [7] were 16 µg/mL and 256 µg/mL, respectively.
Take `COc1ccc(NC(=S)Nc2ccccc2F)cc1`: in test [1], the MIC was 100 µg/mL.
As for `CC[C@@H](CO)NCCN[C@@H](CC)CO` [ETHAMBUTOL], the results for the MIC in test [2], in test [1] and in test [7] were 32 µg/mL, 50 µg/mL and 2 µg/mL, respectively.
For `NNC(=O)c1ccncc1` [ISONIAZID] the same measures were 16 µg/mL, 12.5 µg/mL and 2 µg/mL.
The corresponding values for `CO[C@H]1/C=C/O[C@@]2(C)Oc3c(C)c(O)c4c(O)c(c(/C=N/N5CCN(C)CC5)c(O)c4c3C2=O)NC(=O)/C(C)=C\C=C\[C@H](C)[C@H](O)[C@@H](C)[C@@H](O)[C@@H](C)[C@H](OC(C)=O)[C@@H]1C` [RIFAMPIN] are 32 µg/mL, 50 µg/mL and 1 µg/mL.
Take `CN[C@@H]1[C@H](O[C@H]2[C@H](O[C@H]3[C@H](O)[C@@H](O)[C@H](N=C(N)N)[C@@H](O)[C@@H]3N=C(N)N)O[C@@H](C)[C@]2(O)C=O)O[C@@H](CO)[C@H](O)[C@H]1O` [STREPTOMYCIN]: the minimal inhibitory concentration (MIC) stood at 16 µg/mL in test [2], 25 µg/mL in test [1] and 1 µg/mL in test [7].

(Values after ChEMBL document CHEMBL4680121, “Development of (4-methoxyphenyl)-1H-tetrazol-5-amine regioisomers as a new class of selective antitubercular agents” (Eur J Med Chem, 2020).)
